We go through twelve molecules from ChEMBL document CHEMBL4190216, “Asymmetric 1,5-diarylpenta-1,4-dien-3-ones: Antiproliferative activity in prostate epithelial cell models and pharmacokinetic studies” (Eur J Med Chem, 2017).

One experiment has as its system PC-3. The experiment is described as follows: Antiproliferative activity against human PC3 cells assessed as decrease in cell viability after 3 days by WST assay. Type of experiment: functional, cell-based. The note with it: PC-3, 72 h. The gist of the method: (§1)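 Cells were seeded at 3,200 per well. PC-3 and LNCaP were grown in RPMI-1640 and DU-145 in EMEM, each with 10% FBS and 1% penicillin/streptomycin, at 37 °C and 5% CO2. Cells were exposed for 3 days to at least five concentrations, with DMSO as vehicle control. WST-1 reagent was then added for 3 h at 37 °C and absorbance read at 430 nm. IC50 came from linear inhibition, averaged over triplicates.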
Turning to `CC(C)n1ccnc1/C=C/C(=O)/C=C/c1cnc(N2CCOCC2)s1`, the IC50 was 2270 nM.

Regarding `Cc1nc(-c2ccncc2)sc1/C=C/C(=O)/C=C/c1nccn1C(C)C`, the IC50 worked out at 800 nM.

Consider `CCC(C)n1ccnc1/C=C/C(=O)/C=C/c1ccccn1` (stereo not drawn), for which the 50% inhibitory concentration (IC50) was 300 nM.

`Cn1cc(Br)c(/C=C/C(=O)/C=C/c2ccccn2)n1`: the IC50 was 310 nM.

Take `CC(C)CCn1ccnc1/C=C/C(=O)/C=C/c1nc2ccccc2n1CCC(C)C`: the IC50 turned out to be 210 nM.

In the case of `CCCCn1ccnc1/C=C/C(=O)/C=C/c1nc2ccccc2n1CCCC`, the concentration for half-maximal inhibition (IC50) is 190 nM.

Consider `Cn1c(/C=C/C(=O)/C=C/c2ccccn2)nc2ccccc21`, for which the IC50 was 560 nM.

With `CC(C)n1ccnc1/C=C/C(=O)/C=C/c1cnc(N2CCCCC2)s1`, the half-inhibitory concentration (IC50) was found to be 3400 nM.

Take `Cc1cc(/C=C/C(=O)/C=C/c2ccccn2)no1`: the IC50 turned out to be 450 nM.

As for `CC(C)n1ccnc1/C=C/C(=O)/C=C/c1nc2ccccc2n1C(C)C`, the half-maximal inhibitory concentration (IC50) amounted to 180 nM.

Consider `CCC(C)n1ccnc1/C=C/C(=O)/C=C/c1cc(OC)c(OC)c(OC)c1` (stereo not drawn), for which the half-maximal inhibitory concentration (IC50) was found to be 720 nM.

On to `CCC(C)n1ccnc1/C=C/C(=O)/C=C/c1nc2ccccc2n1C(C)CC` (stereo not drawn), for which the concentration for half-maximal inhibition (IC50) came to 240 nM.

The test system of the next experiment is DU-145. In words: Antiproliferative activity against human DU145 cells assessed as decrease in cell viability after 3 days by WST assay. The settings on record: DU-145, 72 h. The format is functional, cell-based. In outline: as §1
On to `CC(C)n1ccnc1/C=C/C(=O)/C=C/c1cnc(N2CCOCC2)s1`, for which the half-maximal inhibitory concentration (IC50) amounted to 1320 nM.

Regarding `Cc1nc(-c2ccncc2)sc1/C=C/C(=O)/C=C/c1nccn1C(C)C`, the IC50 was determined as 660 nM.

Regarding `CCC(C)n1ccnc1/C=C/C(=O)/C=C/c1ccccn1` (stereo not drawn), the IC50 is 340 nM.

For the molecule `Cn1cc(Br)c(/C=C/C(=O)/C=C/c2ccccn2)n1`, the concentration for half-maximal inhibition (IC50) was 500 nM.

With `CC(C)CCn1ccnc1/C=C/C(=O)/C=C/c1nc2ccccc2n1CCC(C)C`, the 50% inhibitory concentration (IC50) came to 770 nM.

As for `CCCCn1ccnc1/C=C/C(=O)/C=C/c1nc2ccccc2n1CCCC`, the 50% inhibitory concentration (IC50) was 310 nM.

On to `Cn1c(/C=C/C(=O)/C=C/c2ccccn2)nc2ccccc21`, for which the concentration for half-maximal inhibition (IC50) came out at 680 nM.

Turning to `CC(C)n1ccnc1/C=C/C(=O)/C=C/c1cnc(N2CCCCC2)s1`, the IC50 stood at 2550 nM.

As for `Cc1cc(/C=C/C(=O)/C=C/c2ccccn2)no1`, the concentration for half-maximal inhibition (IC50) came to 700 nM.

Regarding `CC(C)n1ccnc1/C=C/C(=O)/C=C/c1nc2ccccc2n1C(C)C`, the half-inhibitory concentration (IC50) stood at 130 nM.

Consider `CCC(C)n1ccnc1/C=C/C(=O)/C=C/c1cc(OC)c(OC)c(OC)c1` (stereo not drawn), for which the 50% inhibitory concentration (IC50) was found to be 670 nM.

Consider `CCC(C)n1ccnc1/C=C/C(=O)/C=C/c1nc2ccccc2n1C(C)CC` (stereo not drawn), for which the IC50 was found to be 350 nM.

The test system of a further experiment is LNCaP. In words: Antiproliferative activity against human LNCAP cells assessed as decrease in cell viability after 3 days by WST assay. The format is functional, cell-based. The note with it: 72 h. The gist of the method: as §1
Consider `CC(C)n1ccnc1/C=C/C(=O)/C=C/c1cnc(N2CCOCC2)s1`, for which the IC50 was 1410 nM.

With `Cc1nc(-c2ccncc2)sc1/C=C/C(=O)/C=C/c1nccn1C(C)C`, the IC50 was 540 nM.

Take `CCC(C)n1ccnc1/C=C/C(=O)/C=C/c1ccccn1` (stereo not drawn): the concentration for half-maximal inhibition (IC50) amounted to 240 nM.

`Cn1cc(Br)c(/C=C/C(=O)/C=C/c2ccccn2)n1`: the IC50 stood at 220 nM.

`CC(C)CCn1ccnc1/C=C/C(=O)/C=C/c1nc2ccccc2n1CCC(C)C`: the IC50 amounted to 930 nM.

As to `CCCCn1ccnc1/C=C/C(=O)/C=C/c1nc2ccccc2n1CCCC`, the 50% inhibitory concentration (IC50) was found to be 400 nM.

For `Cn1c(/C=C/C(=O)/C=C/c2ccccn2)nc2ccccc21`, the concentration for half-maximal inhibition (IC50) stood at 180 nM.

Regarding `CC(C)n1ccnc1/C=C/C(=O)/C=C/c1cnc(N2CCCCC2)s1`, the IC50 is 2170 nM.

In the case of `Cc1cc(/C=C/C(=O)/C=C/c2ccccn2)no1`, the 50% inhibitory concentration (IC50) was 310 nM.

With `CC(C)n1ccnc1/C=C/C(=O)/C=C/c1nc2ccccc2n1C(C)C`, the IC50 came to 260 nM.

As to `CCC(C)n1ccnc1/C=C/C(=O)/C=C/c1cc(OC)c(OC)c(OC)c1` (stereo not drawn), the IC50 amounted to 660 nM.

In the case of `CCC(C)n1ccnc1/C=C/C(=O)/C=C/c1nc2ccccc2n1C(C)CC` (stereo not drawn), the IC50 amounted to 330 nM.

A further experiment relates to PC-3. The experiment is described as follows: Potency index, ratio of curcumin IC50 to test compound IC50 for human PC3 cells. Type of experiment: functional.
Settings: not given
Take `CC(C)n1ccnc1/C=C/C(=O)/C=C/c1cnc(N2CCOCC2)s1`: the “Ratio IC50” value was 11.

Take `Cc1nc(-c2ccncc2)sc1/C=C/C(=O)/C=C/c1nccn1C(C)C`: the “Ratio IC50” value turned out to be 32.

Turning to `CCC(C)n1ccnc1/C=C/C(=O)/C=C/c1ccccn1` (stereo not drawn), the “Ratio IC50” value turned out to be 85.

As to `Cn1cc(Br)c(/C=C/C(=O)/C=C/c2ccccn2)n1`, the “Ratio IC50” value stood at 82.

For the molecule `CC(C)CCn1ccnc1/C=C/C(=O)/C=C/c1nc2ccccc2n1CCC(C)C`, the “Ratio IC50” value is 121.

For the molecule `CCCCn1ccnc1/C=C/C(=O)/C=C/c1nc2ccccc2n1CCCC`, the “Ratio IC50” value was 134.

On to `Cn1c(/C=C/C(=O)/C=C/c2ccccn2)nc2ccccc21`, for which the “Ratio IC50” value is given as 45.

With `CC(C)n1ccnc1/C=C/C(=O)/C=C/c1cnc(N2CCCCC2)s1`, the “Ratio IC50” value is reported as 8.

Consider `Cc1cc(/C=C/C(=O)/C=C/c2ccccn2)no1`, for which the “Ratio IC50” value worked out at 57.

Take `CC(C)n1ccnc1/C=C/C(=O)/C=C/c1nc2ccccc2n1C(C)C`: the “Ratio IC50” value turned out to be 141.

Take `CCC(C)n1ccnc1/C=C/C(=O)/C=C/c1cc(OC)c(OC)c(OC)c1` (stereo not drawn): the “Ratio IC50” value was determined as 35.

For `CCC(C)n1ccnc1/C=C/C(=O)/C=C/c1nc2ccccc2n1C(C)CC` (stereo not drawn), the “Ratio IC50” value was determined as 106.

The subject of another experiment is DU-145. The experiment is described as follows: Potency index, ratio of curcumin IC50 to test compound IC50 for human DU145 cells. The format is functional.
Settings: not given
On to `CC(C)n1ccnc1/C=C/C(=O)/C=C/c1cnc(N2CCOCC2)s1`, for which the “Ratio IC50” value is 20.

Take `Cc1nc(-c2ccncc2)sc1/C=C/C(=O)/C=C/c1nccn1C(C)C`: the “Ratio IC50” value is reported as 40.

For `CCC(C)n1ccnc1/C=C/C(=O)/C=C/c1ccccn1` (stereo not drawn), the “Ratio IC50” value came out at 77.

As for `Cn1cc(Br)c(/C=C/C(=O)/C=C/c2ccccn2)n1`, the “Ratio IC50” value is on record as 53.

`CC(C)CCn1ccnc1/C=C/C(=O)/C=C/c1nc2ccccc2n1CCC(C)C`: the “Ratio IC50” value worked out at 34.

Regarding `CCCCn1ccnc1/C=C/C(=O)/C=C/c1nc2ccccc2n1CCCC`, the “Ratio IC50” value turned out to be 85.

In the case of `Cn1c(/C=C/C(=O)/C=C/c2ccccn2)nc2ccccc21`, the “Ratio IC50” value is 39.

Turning to `CC(C)n1ccnc1/C=C/C(=O)/C=C/c1cnc(N2CCCCC2)s1`, the “Ratio IC50” value was determined as 10.

As to `Cc1cc(/C=C/C(=O)/C=C/c2ccccn2)no1`, the “Ratio IC50” value came out at 38.

On to `CC(C)n1ccnc1/C=C/C(=O)/C=C/c1nc2ccccc2n1C(C)C`, for which the “Ratio IC50” value is 138.

With `CCC(C)n1ccnc1/C=C/C(=O)/C=C/c1cc(OC)c(OC)c(OC)c1` (stereo not drawn), the “Ratio IC50” value worked out at 39.

`CCC(C)n1ccnc1/C=C/C(=O)/C=C/c1nc2ccccc2n1C(C)CC` (stereo not drawn): the “Ratio IC50” value came out at 75.

Another experiment relates to LNCaP. In words: Potency index, ratio of curcumin IC50 to test compound IC50 for human LNCAP cells. Type of experiment: functional.
Settings: not given
On to `CC(C)n1ccnc1/C=C/C(=O)/C=C/c1cnc(N2CCOCC2)s1`, for which the “Ratio IC50” value is 10.

As to `Cc1nc(-c2ccncc2)sc1/C=C/C(=O)/C=C/c1nccn1C(C)C`, the “Ratio IC50” value was 25.

As for `CCC(C)n1ccnc1/C=C/C(=O)/C=C/c1ccccn1` (stereo not drawn), the “Ratio IC50” value is 57.

Consider `Cn1cc(Br)c(/C=C/C(=O)/C=C/c2ccccn2)n1`, for which the “Ratio IC50” value turned out to be 62.

Take `CC(C)CCn1ccnc1/C=C/C(=O)/C=C/c1nc2ccccc2n1CCC(C)C`: the “Ratio IC50” value turned out to be 41.

In the case of `CCCCn1ccnc1/C=C/C(=O)/C=C/c1nc2ccccc2n1CCCC`, the “Ratio IC50” value is recorded as 34.

On to `Cn1c(/C=C/C(=O)/C=C/c2ccccn2)nc2ccccc21`, for which the “Ratio IC50” value was found to be 76.

Take `CC(C)n1ccnc1/C=C/C(=O)/C=C/c1cnc(N2CCCCC2)s1`: the “Ratio IC50” value is on record as 6.

As for `Cc1cc(/C=C/C(=O)/C=C/c2ccccn2)no1`, the “Ratio IC50” value was 44.

For the molecule `CC(C)n1ccnc1/C=C/C(=O)/C=C/c1nc2ccccc2n1C(C)C`, the “Ratio IC50” value stood at 52.

Regarding `CCC(C)n1ccnc1/C=C/C(=O)/C=C/c1cc(OC)c(OC)c(OC)c1` (stereo not drawn), the “Ratio IC50” value was 21.

Consider `CCC(C)n1ccnc1/C=C/C(=O)/C=C/c1nc2ccccc2n1C(C)CC` (stereo not drawn), for which the “Ratio IC50” value is 41.

In a further experiment the test system is PWR-1E. In words: Antiproliferative activity against human PWR-1E cells expressing androgen receptor and PSA assessed as decrease in cell viability after 3 days by WST assay. Type of experiment: functional, cell-based. The note with it: 72 h. In outline: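 Non-malignant prostate epithelial PWR-1E (adenovirus 12/SV40-immortalized) was seeded at 5,000 per well. Cells were exposed for 3 days at 37 °C in a CO2 incubator to at least five concentrations, with DMSO as vehicle control. WST-1 reagent was then added for 3 h at 37 °C and absorbance read at 430 nm. IC50 came from linear inhibition, as the mean of triplicate determinations.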
Take `CCC(C)n1ccnc1/C=C/C(=O)/C=C/c1ccccn1` (stereo not drawn): the concentration for half-maximal inhibition (IC50) turned out to be 170 nM.

For the molecule `Cn1cc(Br)c(/C=C/C(=O)/C=C/c2ccccn2)n1`, the half-inhibitory concentration (IC50) was 100 nM.

As for `CC(C)n1ccnc1/C=C/C(=O)/C=C/c1nc2ccccc2n1C(C)C`, the half-inhibitory concentration (IC50) worked out at 30 nM.

The subject of another experiment is PWR-1E. In words: Potency index, ratio of curcumin IC50 to test compound IC50 for human PWR-1E cells expressing androgen receptor and PSA. The format is functional.
Settings: not given
Regarding `CCC(C)n1ccnc1/C=C/C(=O)/C=C/c1ccccn1` (stereo not drawn), the “Ratio IC50” value was 52.

`Cn1cc(Br)c(/C=C/C(=O)/C=C/c2ccccn2)n1`: the “Ratio IC50” value is listed as 89.

As to `CC(C)n1ccnc1/C=C/C(=O)/C=C/c1nc2ccccc2n1C(C)C`, the “Ratio IC50” value was 293.
